Assay outcomes: PubChem BioAssay, several laboratories
Compounds with a hit are over-represented: about 1.3% of the library has one in this group of screens.
CHT PAM = CHT positive allosteric modulators, primary screen, cell-based, membrane potential dye, choline EC20; High affinity choline transporter 1 (Homo sapiens), Q9GZV3; B-score at 10 µM; CHT-expressing cells; active compounds read high; LV-AA mutant CHT in HEK293 cells; AID 488977, 2010; hit rate 0.49% among 310,000;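 active means initial fluorescence not abnormally high and integrated response B-score, plate-corrected, over 3 SD above library mean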
procasp7 counter = procaspase-7 activators, primary screen, counter-screen for procaspase-3 activator project, biochemical, absorbance, HTS, human. Caspase-7 (Homo sapiens), P55210. recombinant procaspase-7, Ac-DEVD-pNA absorbance 405 nm; D23A/D198A/D206A triple mutant, cannot self-cleave; scale: DMSO 0, 5 µM enzyme 100. activation, % at 8.5 µM. hit rate 0.093% among 330,000;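 active means percent activation above the screen-wide mean plus 3 SD, cut at about 25% in these data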
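Replicates: singlicate. Assay system: Procaspase-7 triple mutant (PC-7 D3A). Signal: 405 nm absorbance of p-nitroaniline. Times: 1 h preincubation, 2 h reaction. Buffer or medium: Zinc-free HEPES pH 7.4 with 300 mM NaCl, 0.01% Triton X-100. Also added: DEVD-pNA substrate. Benchmarks: DMSO wells as 0%, DMSO with 5 µM added PC-7 as 100%.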
CHT block = inhibitors of human choline transporter CHT | B-score at 10 µM | hit rate 0.86% among 310,000 | CHT-expressing cells, membrane potential dye, choline response; active compounds read low;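 active means B-score over 3 SD under the library average, and starting fluorescence ratio not unusually high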;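 further: choline stimulus applied at its EC90 after an EC20 pre-addition; B-score computed on integrated fluorescence ratio after choline addition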
proCasp3 act = activators of human procaspase-3 D3A mutant, primary screen, biochemical, absorbance, PC-3 D3A mutant, single concentration. AID 463141, 2010. Caspase-3 (Homo sapiens), P42574. recombinant procaspase-3 D3A, Ac-DEVD-pNA absorbance 405 nm. activation, % at 8.5 µM. hit rate 0.11% among 330,000;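 active means activation above the mean of all tested compounds plus 3 SD, cut at about 21% in these data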;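 further: 0% = DMSO alone and 100% = DMSO wells spiked with extra 5 µM PC-3 D3A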
Target sequence (P42574 whole entry D9A/D28A/D175A): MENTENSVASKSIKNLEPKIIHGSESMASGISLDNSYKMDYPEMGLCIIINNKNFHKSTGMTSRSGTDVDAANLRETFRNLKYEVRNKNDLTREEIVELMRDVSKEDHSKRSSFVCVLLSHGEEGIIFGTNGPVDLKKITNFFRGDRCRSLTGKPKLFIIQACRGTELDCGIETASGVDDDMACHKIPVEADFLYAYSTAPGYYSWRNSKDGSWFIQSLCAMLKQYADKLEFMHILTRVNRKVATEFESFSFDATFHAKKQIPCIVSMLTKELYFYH
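Test system: Procaspase-3 D3A mutant, all three cleavage aspartates alanine | Dosing: Single dose, 8.5 µM nominal compound, 0.8% DMSO | Schedule: 1 h preincubation, 2 h reaction | Technique: 405 nm absorbance of p-nitroaniline, reads at 0 and 120 min | Repeats: One well per compound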
CHT block conf = CHT inhibitors, confirmation, cell-based, membrane potential dye, duplicate; CHT activity remaining % of control (active compounds read low), % at 10 µM; hit rate 70% among 2,400; shares compounds with CHT block; CHT-expressing cells, choline membrane potential dye; LV-to-AA substituted CHT, HEK293 cells;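 active means choline transporter activity left, mean of duplicates at 10 µM, below buffer-only control mean minus 3 SD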;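 further: depolarization triggered by choline at its EC90 following an EC20 pre-addition; 0% = hemicholinium-3 full block and 100% = buffer-only control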
HEK293 CHT ctr = membrane potential effects in parental HEK293, counter-screen for CHT inhibitor project, cell-based, membrane potential dye; shares compounds with CHT block; choline response; active = decrease or increase beyond buffer ±3SD; membrane potential ratio readout (active if shifted either direction beyond buffer ±3SD; no single direction) at 10 µM; AID 493222, 2011; hit rate 4% among 2,400;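 further: parental cells lack the transporter so any hit is non-specific; ratio is peak minus trough fluorescence over baseline after EC90 choline challenge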
* hit, by the source's call.

Screening Cc1oc2c(c(=O)c1C)C(=O)CC(c1ccccc1)C2 (stereo unspecified) returned CHT PAM inactive, procasp7 counter 0, CHT block inactive and proCasp3 act 11.
CC(C)(C)C(=O)N1CCN(c2ccc(NC(=O)c3ccc4c(c3)OCCO4)cc2)CC1 was read as CHT PAM inactive, procasp7 counter -1, CHT block -5.4*, proCasp3 act 6, CHT block conf 66%* and HEK293 CHT ctr inactive.
`COc1ccc(S(=O)(=O)/N=C2/NC(=O)/C(=C\c3cc(OC)c(OC)cc3[N+](=O)[O-])S2)cc1` gave CHT PAM inactive, procasp7 counter 1, CHT block inactive and proCasp3 act 0.
`Cc1cc(NS(=O)(=O)c2ccc(NC(=O)COc3c(C)cc(Br)cc3C)cc2)no1` gave CHT PAM inactive, procasp7 counter -9, CHT block -6*, proCasp3 act -4, CHT block conf 34%* and HEK293 CHT ctr inactive.
`Cc1ccc(C(=O)Nc2cccc(C(F)(F)F)c2)cc1NC(=O)c1csc(-c2ccncc2)n1` gave CHT PAM inactive, procasp7 counter -6, CHT block -8*, proCasp3 act 2, CHT block conf 25%* and HEK293 CHT ctr inactive.
`CC(Oc1ccccc1)C(=O)Nc1ccc(S(=O)(=O)Nc2nccs2)cc1` (stereo unspecified) gave CHT PAM inactive, procasp7 counter -6, CHT block inactive and proCasp3 act 4.
Oc1ccc(-c2nc(-c3ccc(O)c(O)c3)cs2)cc1 was read as CHT PAM inactive, procasp7 counter -30, CHT block -5*, proCasp3 act -21, CHT block conf 68%* and HEK293 CHT ctr inactive.
For O=C(NCCc1ccc(F)cc1)N[C@@H](Cc1ccccc1)C(=O)O the results were CHT PAM inactive, procasp7 counter 6, CHT block inactive and proCasp3 act 0.
Screening Clc1ccc2c(N3CCCC3)ccnc2c1 returned CHT PAM inactive, procasp7 counter 12, CHT block -8*, proCasp3 act 6, CHT block conf 26%* and HEK293 CHT ctr inactive.
`CC1CCN(S(=O)(=O)c2ccc3c(c2)N(CC(=O)NCCN2C(C)CCCC2C)C(=O)CS3)CC1` (stereo unspecified) gave CHT PAM inactive, procasp7 counter 4, CHT block -10*, proCasp3 act -4, CHT block conf 17%* and HEK293 CHT ctr inactive.
CSCC[C@@H](C(=O)NCCCCCCCCCCC(=O)N1CCN(C(=O)OC(C)(C)C)CC1)n1cc(CCO)nn1 was read as CHT PAM inactive, procasp7 counter 1, CHT block -6.4*, proCasp3 act 8, CHT block conf 40%* and HEK293 CHT ctr inactive.
For CCC1CCCCN1CCNC(=O)C1CCCN(S(=O)(=O)c2cccc3nsnc23)C1 (stereo unspecified) the results were CHT PAM inactive, procasp7 counter 10, CHT block inactive and proCasp3 act -1.
Cc1cc(Cl)ccc1OC(C)C(=O)Nc1ccc(S(=O)(=O)Nc2cnc3ccccc3n2)cc1 (stereo unspecified) was read as CHT PAM inactive, procasp7 counter 4, CHT block -11*, proCasp3 act 0, CHT block conf 43%* and HEK293 CHT ctr inactive.
O=C(C1CCCN(c2ncnc3c2nc2n3CCCCC2)C1)N1CCN(c2ccccc2)CC1 (stereo unspecified) was read as CHT PAM inactive, procasp7 counter 1, CHT block -6.4*, proCasp3 act 0, CHT block conf 15%* and HEK293 CHT ctr inactive.
